Among the data in ChEMBL document CHEMBL3603793, “Antimalarial activity of prodrugs of N-branched acyclic nucleoside phosphonate inhibitors of 6-oxopurine phosphoribosyltransferases” (Bioorg Med Chem, 2015) are IC50, CC50 and Ki values, retold here.

Data set [1] relates to Plasmodium falciparum. The data set is described as follows: Antimalarial activity against chloroquine-sensitive Plasmodium falciparum D6 infected in erythrocytes assessed as inhibition of [3H]-hypoxanthine incorporation after 6 days. Type of data set: functional, organism-based.
Data set [2] relates to Plasmodium falciparum. The data set is described as follows: Antimalarial activity against chloroquine-resistant Plasmodium falciparum W2 infected in erythrocytes assessed as inhibition of [3H]-hypoxanthine incorporation after 6 days. It counts as functional, organism-based.
Data set [3] is described as follows: Cytotoxicity against human A549 cells after 4 days. It counts as cell-based. Summed up:
(§1)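 Cells seeded in 96-well plates at 7,500 (A549) or 15,000 (C32, C32-TG) per well; compounds added at serial dilutions 24 h later. Incubated four days at 37°C, then trypsinized and counted with a Coulter Counter. CC50 is the concentration giving 50% proliferation versus untreated cells, obtained by extrapolation; mean ± SEM of two or three independent tests.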

Data set [4] is described as follows: Cytotoxicity against human C32 cells after 4 days. It counts as cell-based. Summed up:
as §1

A short description of data set [5]: Cytotoxicity against human HGPRT-deficient thioguanine-resistant C32TG cells after 4 days. Type of data set: cell-based. Summed up:
as §1

Data set [6] deals with T1, Hypoxanthine-guanine phosphoribosyltransferase (Homo sapiens, UniProt P00492).
T1 sequence (P00492 whole entry): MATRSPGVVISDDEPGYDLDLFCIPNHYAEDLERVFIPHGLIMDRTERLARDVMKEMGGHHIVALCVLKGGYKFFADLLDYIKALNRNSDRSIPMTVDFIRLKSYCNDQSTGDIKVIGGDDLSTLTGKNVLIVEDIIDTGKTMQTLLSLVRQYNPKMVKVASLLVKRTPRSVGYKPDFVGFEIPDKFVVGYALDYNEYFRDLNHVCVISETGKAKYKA
The data set is described as follows: Inhibition of human HGPRT by spectrophotometric assay. Summed up: (§2)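 Spectrophotometric assay at 25°C in 0.1 M Tris-HCl, 10 mM MgCl2, pH 7.4. PRib-PP was the variable substrate and guanine the fixed substrate at a saturating 60 μM. Values are apparent Ki, since only one concentration of the second substrate was used, calculated from Km(app) = Km(1+[I]/Ki(app)).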

Data set [7] is described as follows: Inhibition of Plasmodium falciparum HGXPRT by spectrophotometric assay. In short, it runs like this:
as §2

Consider `CCOC(=O)[C@H](Cc1ccccc1)NP(=O)(CCN(CCn1cnc2c(=O)[nH]c(N)nc21)CCP(=O)(N[C@@H](Cc1ccccc1)C(=O)OCC)N[C@@H](Cc1ccccc1)C(=O)OCC)N[C@@H](Cc1ccccc1)C(=O)OCC`, for which the IC50 (usually the concentration that gives 50% inhibition) in the data set on Plasmodium falciparum [1] came to 6.3 µM; in the data set with Plasmodium falciparum [2] it was 7.4 µM. In addition, the results for the CC50 at 96 h in data set [3], in data set [4] and in data set [5] were 144 µM, 51 µM and 53 µM, respectively.
The like results for `CCOC(=O)[C@H](Cc1ccccc1)NP(=O)(CCN(CCn1cnc2c(=O)[nH]cnc21)CP(=O)(N[C@@H](Cc1ccccc1)C(=O)OCC)N[C@@H](Cc1ccccc1)C(=O)OCC)N[C@@H](Cc1ccccc1)C(=O)OCC` were, in that order, 4.7 µM, 1.6 µM, 41 µM, 23 µM and 25 µM.
On to `O=c1[nH]cnc2c1ncn2CCN(CCP(=O)(O)O)CC(O)CO` (configuration not stated), for which the Ki – broadly, a measure of affinity in units of concentration, obtained from inhibition or displacement – in data set [6] was determined as 3.8 µM; in data set [7], 5 µM.
For `CCOC(=O)[C@H](Cc1ccccc1)NP(=O)(CCN(CCn1cnc2c(=O)[nH]cnc21)CCP(=O)(N[C@@H](Cc1ccccc1)C(=O)OCC)N[C@@H](Cc1ccccc1)C(=O)OCC)N[C@@H](Cc1ccccc1)C(=O)OCC`, the IC50 in the data set with Plasmodium falciparum [1] turned out to be 3.1 µM; in the data set on Plasmodium falciparum [2], 2.7 µM. The CC50 (as a rule, the concentration giving 50% cytotoxicity) at 96 h amounted to 79 µM in data set [3], 48 µM in data set [4] and 48 µM in data set [5].
Consider `CCOC(=O)[C@H](Cc1ccccc1)NP(=O)(CCN(CCCC(=O)OC)CCn1cnc2c(=O)[nH]c(N)nc21)N[C@@H](Cc1ccccc1)C(=O)OCC`, for which the IC50 worked out at 8.6 µM in the data set on Plasmodium falciparum [1] and 5.7 µM with Plasmodium falciparum [2]. Also, the figures for the CC50 at 96 h in data set [3], in data set [4] and in data set [5] were at least 232 µM, 234 µM and at least 246 µM, respectively.
For `O=c1[nH]cnc2c1ncn2CCN(CCP(=O)(O)O)CP(=O)(O)O`, the results for the Ki in data set [6] and in data set [7] were 10 µM and 6 µM, respectively.
As for `CC(C)OC(=O)[C@H](Cc1ccccc1)NP(=O)(CCN(CCOCc1ccccc1)CCn1cnc2c(=O)[nH]cnc21)N[C@@H](Cc1ccccc1)C(=O)OC(C)C`, the IC50 in the data set with Plasmodium falciparum [1] was determined as 1.5 µM; in the data set on Plasmodium falciparum [2] it was 2.8 µM. The results for the CC50 at 96 h in data set [3], in data set [4] and in data set [5] were 23 µM, 13 µM and 18 µM, respectively.
For the molecule `CCOC(=O)[C@H](Cc1ccccc1)NP(=O)(CCN(CCn1cnc2c(=O)[nH]c(N)nc21)CP(=O)(N[C@@H](Cc1ccccc1)C(=O)OCC)N[C@@H](Cc1ccccc1)C(=O)OCC)N[C@@H](Cc1ccccc1)C(=O)OCC`, the values for the IC50 in the data set on Plasmodium falciparum [1] and in the data set with Plasmodium falciparum [2] were 10.4 µM and 4.6 µM, respectively. For the same molecule, the 50% cytotoxic concentration (CC50) at 96 h is over 300 µM in data set [3], 65 µM in data set [4] and 56 µM in data set [5].
With `Nc1nc2c(ncn2CCN(CCP(=O)(O)O)CP(=O)(O)O)c(=O)[nH]1`, the Ki in data set [6] came out at 2 µM; in data set [7], 1 µM.
Consider `Nc1nc2c(ncn2CCN(CCP(=O)(O)O)CC(O)CO)c(=O)[nH]1` (configuration not stated), for which the Ki in data set [6] and in data set [7] was 0.6 µM each time.
Consider `O=c1[nH]cnc2c1ncn2CCN(CCOCc1ccccc1)CCP(=O)(O)O`, for which the Ki in data set [6] came to 13 µM; in data set [7], 4.3 µM.
As to `CCOC(=O)[C@H](Cc1ccccc1)NP(=O)(CCN(CCCC#N)CCn1cnc2c(=O)[nH]cnc21)N[C@@H](Cc1ccccc1)C(=O)OCC`, the IC50 with Plasmodium falciparum [1] amounted to 4.2 µM; with Plasmodium falciparum [2], 5.5 µM. Also, the CC50 at 96 h came to 30 µM in data set [3], 102 µM in data set [4] and 89 µM in data set [5].
As to `Nc1nc2c(ncn2CCN(CCOCc2ccccc2)CCP(=O)(O)O)c(=O)[nH]1`, the values for the Ki in data set [6] and in data set [7] were 1.9 µM and 2.4 µM, respectively.
Take `CC(C)OC(=O)[C@H](Cc1ccccc1)NP(=O)(CCN(CCOCc1ccccc1)CCn1cnc2c(=O)[nH]c(N)nc21)N[C@@H](Cc1ccccc1)C(=O)OC(C)C`: the IC50 in the data set on Plasmodium falciparum [1] is 1.6 µM; in the data set with Plasmodium falciparum [2], 2.9 µM. The CC50 at 96 h in data set [3] was 20 µM; in data set [4], 17 µM; in data set [5] it was 23 µM.
`CCOC(=O)[C@H](Cc1ccccc1)NP(=O)(CCN(CCC(=O)OC)CCn1cnc2c(=O)[nH]cnc21)N[C@@H](Cc1ccccc1)C(=O)OCC`: the IC50 worked out at 3.5 µM with Plasmodium falciparum [1] and 2.9 µM with Plasmodium falciparum [2]. In addition, the values for the CC50 at 96 h in data set [3], in data set [4] and in data set [5] were 70 µM, over 300 µM and 212 µM, respectively.
In the case of `CCOC(=O)[C@H](Cc1ccccc1)NP(=O)(CCN(CCC(=O)OC)CCn1cnc2c(=O)[nH]c(N)nc21)N[C@@H](Cc1ccccc1)C(=O)OCC`, the IC50 was found to be 11.8 µM in the data set with Plasmodium falciparum [1] and 5.6 µM in the data set on Plasmodium falciparum [2]. The CC50 at 96 h in data set [3], in data set [4] and in data set [5] was over 300 µM each time.
